An excerpt weighted towards active compounds, which were near 1.9% of everything screened.
M5 PAM – potentiates acetylcholine response at human M5 receptor; P08912; CHO-K1 hM5, Fluo-8 calcium, ACh EC20 PAM; 0% = ACh EC20, 100% = ACh EC100; activation, % at 3 µM; 0.3% of 360,000 active; AID 624038;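 active means activation above the run cutoff, the mean activation of all test compounds plus 3 SD, cut at about 18% in these data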
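Test system: CHO-K1 hM5 cells / Doses: single-point, 3 µM nominal / Times: Post-acetylcholine fluorescence recording 140 s / Technique: Fluo-8 calcium fluorescence / Measure: Max/basal fluorescence ratio as % of EC20–EC100 ACh window / Benchmarks: low control EC20 acetylcholine (0%), high control EC100 acetylcholine (100%) / Replicates: one well per compound, no replicates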
M4 ag – CHRM4 agonism in calcium assay; 0.14% of 360,000 active; activation, % at 3 µM; P08173; CHO-K1 hM4/Gqi5, Fluo-8 calcium fluorescence; vehicle 0%, full acetylcholine response 100%; AID 624127;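 active means activation above the run mean over all test wells plus 3 SD, cut at about 32% in these data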;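 further: peak over basal fluorescence ratio per well then scaled between controls; 0% = DMSO wells and 100% = acetylcholine at EC100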
Target sequence (P08173 whole entry, looked up): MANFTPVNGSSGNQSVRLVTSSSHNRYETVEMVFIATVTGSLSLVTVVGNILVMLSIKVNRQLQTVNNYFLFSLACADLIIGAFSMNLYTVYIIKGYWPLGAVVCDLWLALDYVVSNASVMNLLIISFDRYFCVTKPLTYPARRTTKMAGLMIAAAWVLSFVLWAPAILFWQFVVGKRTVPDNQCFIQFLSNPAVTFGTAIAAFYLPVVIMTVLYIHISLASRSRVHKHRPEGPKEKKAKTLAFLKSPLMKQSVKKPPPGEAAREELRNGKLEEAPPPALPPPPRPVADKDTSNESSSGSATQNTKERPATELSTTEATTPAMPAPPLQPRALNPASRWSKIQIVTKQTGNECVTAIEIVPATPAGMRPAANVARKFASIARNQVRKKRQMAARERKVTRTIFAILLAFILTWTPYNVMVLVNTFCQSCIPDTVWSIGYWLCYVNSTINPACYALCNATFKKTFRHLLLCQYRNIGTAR
M4 antag – blocks acetylcholine activation of human M4 receptor; P08173; CHO-hM4 cells, ACh EC80, Fluo-8 calcium fluorescence; inhibition, % at 3 µM; 0.73% of 360,000 active; AID 624125;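 active means inhibition above its plate's cutoff, the mean inhibition of sample wells plus 3 SD, cut at about 27% in these data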;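 further: 0% = acetylcholine EC80 with DMSO and 100% = DMSO without agonist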
CHRM5 agonist – agonists of human muscarinic M5 receptor (CHRM5); CHO-K1 hM5 cells, Fluo-8 calcium fluorescence; 0% DMSO wells, 100% maximal acetylcholine response; 0.19% of 360,000 active; P08912; AID 624037; activation, % at 3 µM;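 active means activation above the run's mean over test compounds plus 3 SD, cut at about 23% in these data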;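 further: signal is peak over basal fluorescence ratio across the kinetic read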
M5 antag – blocks acetylcholine activation of human M5 receptor; 0.59% of 360,000 active; CHO-hM5 cells, Fluo-8 calcium fluorescence, ACh EC80; AID 624040; inhibition, % at 3 µM;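 active means inhibition above a per-plate cutoff, the mean of that plate's test compounds plus 3 SD, cut at about 27% in these data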;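 further: 0% = acetylcholine EC80 with DMSO and 100% = DMSO without agonist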
M4 PAM – CHRM4 positive allosteric modulation; 0.4% of 360,000 active; activation, % at 3 µM; P08173; AID 624126; CHO-K1 hM4/Gqi5, Fluo-8 calcium fluorescence, ACh EC20; 0% = ACh EC20, 100% = maximal ACh;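 active means activation above its plate's cutoff, the mean activation of sample wells plus 3 SD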
* = called active by the depositor; ! = not confirmed by another sample.

SMILES	M5 PAM	M4 ag	M4 antag	CHRM5 agonist	M5 antag	M4 PAM
NCC1OC(n2cnc3c(N)ncnc32)CC1O (stereo not drawn)	9	0	-1	2	3	3
Cc1ccc(NC(=O)CCNC(=O)c2ccco2)cc1	13	1	3	-1	1	19
CC(=O)c1ccc(NC(=O)c2ccccc2-c2ccccc2C(=O)O)cc1	5	1	-1	0	4	-4
O=C(O)/C=C/C(=O)N1CCN(C(c2ccccc2)c2ccccc2)CC1	-33	1	30*	-17	27*	-36
Cc1cc(C)cc(OCC(=O)NNC(=S)NC(=O)C2CC2)c1	-2	6	4	-3	28*	9
CCOC(=O)CN1N=C(/C=C/c2ccccc2)CCC1=O	2	1	11	28*	-5	15
COCCCNC(=O)C1CCC(CNS(=O)(=O)c2ccc3c(c2)N(C(C)=O)CCO3)CC1 (stereo not drawn)	0	2	-9	-3	4	6
NS(=O)(=O)c1ccc(CCNCc2cc(Br)ccc2OCc2ccccc2F)cc1	-20	30	28*	0	28*	-16
O=C(CNc1cccc(S(=O)(=O)N2CCOCC2)c1)N1CCc2ccccc21	3	2	-3	1	-2	-4
CCC(C(=O)Nc1ccc(C)cc1)c1ccccc1 (stereo not drawn)	-2	1	6	-2	7	-5
CC1CCC(C(C)C)C(OC(=O)C[n+]2cccc(C(N)=O)c2)C1 (stereo not drawn)	-8	0	-11	-13	4	11
COc1ccc(C(=O)/C=C2/C(=O)Nc3ccccc32)cc1OC	5	6	-13	8	3	-8
COc1ccc(COC[B-](F)(F)F)cc1	4	1	-5	0	0	11
COc1ccc2cc3[n+](cc2c1OC)CCc1cc2c(cc1-3)OCO2	-4	0	41*!	0	-3	-14
COc1ccc(-c2noc(CCC(=O)NCC3CCCO3)n2)cc1OC (stereo not drawn)	-4	0	27*	-4	16	-6
O=c1[nH]c(C2CCN(S(=O)(=O)c3ccccc3)CC2)nc2c1nnn2Cc1ccc2c(c1)OCCO2	5	-1	95*	-6	2	-11
CC(=O)c1c(C)[nH]c(C)c1C(C)=O	27*	1	-8	0	-18	32*
O=C(c1cc(=O)[nH]c2ccccc12)N1CCN(S(=O)(=O)c2ccc(Cl)cc2)CC1	-29	30	10	4	27*	-6
Cc1nnc(SCCn2c(N3CCC(C)CC3)nc3c2c(=O)[nH]c(=O)n3C)s1	3	2	-7	2	-9	10
CCOC(=O)[C@@H]1CSCCS(=O)(=O)N1	5	-1	2	0	-2	-3
CCCC(=O)Nc1cccc(-c2nc3ccccc3c(=O)o2)c1	10	-1	6	-1	0	25*
CCSc1nsc(NC(=O)Nc2ccccc2F)n1	-23	14	3	3	18	-7
CCOC(=O)[C@@H]1[C@H]2COc3ccccc3[C@H]2N2C(=O)N(c3cccc(C)c3)C(=O)[C@]12C	0	2	10	-1	0	1
Cc1cccc(C)c1NC(=O)C(c1ccc(C(F)(F)F)cc1)n1c(=O)c(-c2cc3ccccc3[nH]2)nc2ccccc21 (stereo not drawn)	3	0	8	5	-3	1
COc1cccc2c1C(=O)c1c(O)c3c(c(O)c1C2=O)C[C@@](O)(C(=O)CO)C[C@@H]3O[C@H]1C[C@H](N)[C@H](O)[C@H](C)O1	-11	15	6	8	15	-7
SMILES	M5 PAM	M4 ag	M4 antag	CHRM5 agonist	M5 antag	M4 PAM
COc1ccc(/C=C/C(=O)NC(=S)NNC(=O)c2cnccn2)cc1	-1	0	2	1	-1	0
CCc1nc2c(OCCn3cccc3)cccn2c1N(C=O)Cc1ccccc1	0	1	-6	0	1	8
COc1ccc(C2c3[nH]c4ccccc4c3CCN2C(=O)Cc2nonc2C)c(F)c1 (stereo not drawn)	-7	2	9	-2	7	-26
CCC(C)NC(=O)c1ccc(NC(=O)CC2SC(N3CCCC3)=NC2=O)cc1 (stereo not drawn)	6	2	-14	5	5	15
Cc1ccccc1NC(=O)CCC(=O)N/N=C/c1ccncc1	5	0	3	-1	0	-8
CS(=O)(=O)c1sc(C#N)c2c1C(=O)CC(c1ccccc1)C2 (stereo not drawn)	-20	8	76*	-19	31*	-15
COc1ccc(C(=O)NNC(=S)NC(=O)C(C)(C)C)cc1	-19	88*	8	27*	12	-30
CCOc1ccc(NC(=O)NNC(=O)COc2ccc3ccccc3c2)cc1	34*	1	-5	2	22	1
CCN(CC)S(=O)(=O)c1ccc(N2CCOCC2)c(NC(=O)c2cccc3ccccc23)c1	-13	14	30*	2	14	-24
O=[N+]([O-])c1ccc(O)c(/C=N/Nc2nn[nH]n2)c1	1	4	-5	0	-3	24*
COc1ccccc1CCn1cnc(Cc2ccccc2)c1C(C)C	-23	14	33*	-2	13	-15
COc1ccc(S(=O)(=O)N2CCC(C(=O)N[C@@H](C)C(=O)NC3CCCC3)CC2)cc1	32*	1	0	2	19	2
O=C(Nc1ccccc1-c1ccccc1)C1CCC1	0	54*	-9	-4	2	2
Cc1sc2ncnc(N3CCC(C(=O)Nc4ccc(S(N)(=O)=O)cc4)CC3)c2c1C	3	79*	67*	1	6	18
O=C(c1ccccc1)c1cc(Cl)ccc1N1C(=O)C=CC1=O	8	5	35*	6	6	-17
N#CC(=C1C=CC(=NO)C(Cl)=C1)c1ccc(Cl)cc1	3	2	39*	-3	5	-6
COc1ccc(OC)c(NC(=O)c2sc3ncnc(N4CCN(c5ccccn5)CC4)c3c2C)c1	4	1	-22	-2	-1	19*
Cc1ccc(Cn2nnc(C(=O)Nc3cccc(C)c3C)c2N)cc1	-4	53*	21	38*	14	-20
COc1ccc2c(c1)C(=O)N1[C@H]3c4cc(C)ccc4OC[C@@H]3[C@H](c3ccccc3)[C@]1(C)C(=O)N2	-23	-1	34*	-3	18	-10
